Measured values taken from ChEMBL document CHEMBL2093137, “WHO-TDR NTD Screening”.
Converted amounts (≈) assume the structure as drawn.

Assays:
[1] = WHO-TDR: Cytotoxicity; assay type: toxicity, cell-based; conditions: human, MRC5 cells
Plasmodium falciparum K1 = experiment: WHO-TDR: Malaria; assay type: functional, organism-based, Homo sapiens; conditions: Erythrocyte
Method in brief: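 Values are IC50 figures for antiplasmodial potency. They come from a whole-organism screen of 10,000 diverse Life Chemicals compounds against Plasmodium falciparum K1 growing inside human red blood cells, run by previously published standard procedures.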

Trypanosoma cruzi = experiment: WHO-TDR: Chagas disease; assay type: functional, organism-based, Homo sapiens; conditions: MRC5
Method in brief: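 Following previously published standard procedures, with a reference drug as positive control, a whole-organism assay was run on Trypanosoma cruzi Tulahuen CL2 beta-galactosidase strain amastigotes inside MRC-5SV2 human lung fibroblast host cells. The 10,000 compounds tested formed a diverse Life Chemicals library filtered for drug-likeness and reactive groups. Results are expressed as IC50 for antiparasitic potency.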

[2] = system: Trypanosoma brucei brucei; experiment: WHO-TDR: Human African Trypanosomiasis (HAT); assay type: functional, organism-based; conditions: Squib-427
Method in brief: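 Values are IC50 figures for antiparasitic potency. They come from a whole-organism screen of 10,000 diverse Life Chemicals compounds against bloodstream-form Trypanosoma brucei (Squib 427 strain).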

Leishmania infantum = experiment: WHO-TDR: Leishmaniasis; assay type: functional, organism-based, Mus musculus; conditions: Macrophage
Method in brief: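 Values are IC50 figures for antiparasitic potency. They come from a whole-organism screen of a 10,000-compound diverse Life Chemicals library against Leishmania infantum MHOM/MA(BE)/67 amastigotes inside murine peritoneal macrophage host cells.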

Schistosoma mansoni [3] = experiment: (§1) WHO-TDR: Schistosomiasis; assay type: functional; set-up: concentration or dose not given beside the values
Method in brief: (§2)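 In this whole-organism assay, larval and/or adult worms of Schistosoma mansoni (Puerto Rican strain) were exposed to compounds from a diverse Life Chemicals library of 10,000 members. A reference drug served as positive control. Activity is stated as percent inhibition and IC50.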

Schistosoma mansoni [4] = experiment: as §1; assay type: functional, organism-based; method in brief: as §2
Onchocerca lienalis = experiment: (§3) WHO-TDR: Onchocerciasis; assay type: functional; set-up: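 at 12.5 µM on microfilariae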
Method in brief: (§4)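 Microfilariae of Onchocerca ochengi or Onchocerca lienalis, animal pathogens standing in for the human parasite, were exposed to compounds in a whole-organism screen. The compounds came from a 10,000-compound diverse Life Chemicals library filtered for drug-likeness and reactive groups. Results are expressed as percent inhibition and IC50.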

Onchocerca ochengi = experiment: as §3; assay type: functional; set-up: concentration or dose not given beside the values; method in brief: as §4;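 note: at 12.5 µM on microfilariae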
Brugia malayi = experiment: WHO-TDR: Lymphatic Filariasis; assay type: functional; set-up: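 tested at 10 µM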
Method in brief: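 In a whole-organism assay, Brugia malayi microfilariae were screened against a diverse Life Chemicals library that had been filtered for drug-likeness and reactive groups. That library comprised 10,000 compounds. Activity is expressed as percent inhibition and as IC50.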

Row | SMILES | IC50 [1] [µg/mL] | IC50 (Plasmodium falciparum K1) [µg/mL] | IC50 (Trypanosoma cruzi) [µg/mL] | IC50 [2] [µg/mL] | IC50 (Leishmania infantum) [µg/mL] | % Inhibition (Schistosoma mansoni [3]) [%] | IC50 (Schistosoma mansoni [4]) | % Inhibition (Onchocerca lienalis) [%] | % Inhibition (Onchocerca ochengi) [%] | % Inhibition (Brugia malayi) [%]
1 | Cc1ccc(NC(=O)CSc2nncc(=O)[nH]2)cc1Cl | 2.55 (≈ 8.2 µM) | 3.64 (≈ 11.7 µM) | 2.99 (≈ 9.61 µM) | 2.91 (≈ 9.37 µM) | > 9.32 | 100 | 4.5 µM | 0 |  | 
2 | COc1cc(OC)cc(C(=O)N(CCCN(C)C)c2nc3c(C)c(C)ccc3s2)c1 | 2.84 (≈ 6.64 µM) | 1.13 (≈ 2.64 µM) | 4.66 (≈ 10.9 µM) | 0.456 (≈ 1.07 µM) | 4.51 (≈ 10.5 µM) | 100 | 5.7 µM | 0 |  | 
3 | O=S(=O)(c1ccccc1Cl)N1CCN(c2ccc(-c3ccco3)nn2)CC1 | > 12.1 | > 12.1 | > 12.1 | > 12.1 | > 12.1 | 100 | 2.79 µg/mL |  | 0 | 0
4 | COc1cc(C)c(Cl)cc1S(=O)(=O)Nc1ccc(Nc2nc(C)cc(N3CCOCC3)n2)cc1 | > 15.1 | > 15.1 | > 15.1 | > 15.1 | > 15.1 | 100 | 5.1 µM | 46.7 |  | 
5 | O=C(CSc1nncc(=O)[nH]1)Nc1cc(C(F)(F)F)ccc1Cl | > 10.9 | > 10.9 | > 10.9 | > 10.9 | > 10.9 | 100 | 6.3 µM | 0 |  | 
6 | CCSc1nnc(NC(=O)CSc2nncc(=O)[nH]2)s1 | 1.95 (≈ 5.92 µM) | > 9.91 | 3.09 (≈ 9.35 µM) | 3.13 (≈ 9.49 µM) | 3.21 (≈ 9.71 µM) | 100 | 5.2 µM | 0 |  | 
7 | O=C(CSc1nncc(=O)[nH]1)Nc1ccc(Br)cc1 | 1.76 (≈ 5.15 µM) | 0.966 (≈ 2.83 µM) | 2.82 (≈ 8.26 µM) | 3.24 (≈ 9.49 µM) | > 10.2 | 100 | 5.2 µM | 0 |  | 
8 | COC(=O)c1sc(-c2ccccc2)cc1NC(=O)CCS(=O)(=O)c1ccccc1 | > 9.7 | > 9.7 | > 9.7 | > 9.7 | > 9.7 | 100 | 8.2 µM | 13.3 |  | 
9 | Cn1ncc2c(N3CCOCC3)nc(NCCc3c[nH]c4ccccc34)nc21 [TDR79432] | 3.75 (≈ 9.93 µM) | 5.13 (≈ 13.6 µM) | 2.69 (≈ 7.11 µM) | > 11.3 | > 11.3 | 100 | 3.8 µM | 0 |  | 
10 | O=C(NCc1nnnn1-c1ccc(Cl)cc1)C1c2ccccc2Oc2ccccc21 | > 12.5 | > 12.5 | > 12.5 | > 12.5 | > 12.5 | 100 | 6.6 µM | 0 |  | 
11 | CCN(c1ccccc1)S(=O)(=O)c1ccc(C(=O)Nc2sc3c(c2C(=O)NC)CCCC3)cc1 | > 11 | 7.35 (≈ 14.8 µM) | 5.24 (≈ 10.5 µM) | > 11 | > 11 | 100 | 9.9 µM | 13.3 |  | 
12 | CCOc1ccc(NC(=O)CSc2nncc(O)n2)cc1 | 3.01 (≈ 9.83 µM) | 0.566 (≈ 1.85 µM) | 3.3 (≈ 10.8 µM) | 2.53 (≈ 8.27 µM) | > 9.19 | 100 | 5.8 µM | 0 |  | 
13 | COc1ccc(N2CCCS2(=O)=O)cc1NC(=O)c1cc(Cl)ccc1OC | > 12.3 | > 12.3 | 5.04 (≈ 12.3 µM) | 4.31 (≈ 10.5 µM) | 0.399 (≈ 0.971 µM) | 100 | 4.3 µM | 13.3 |  | 
